According to ChEMBL document CHEMBL2406919, “On the antibiotic and antifungal activity of pestalone, pestalachloride A, and structurally related compounds” (2013):
≈ marks a conversion by molar mass, not a printed value.

Assays:
Assay type in all cases: functional
Staphylococcus aureus [1] = test: Antimicrobial activity against Staphylococcus aureus ATCC 29213 after 24 hrs by microdilution method; details: ATCC 29213, 24 h
Outline: (§1)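 CLSI (M7-A6) broth microdilution with 2-fold serial compound dilutions in Mueller−Hinton broth. Inoculum was 10⁵ cfu/mL, with vancomycin as control. After 24 h at 37 °C, MIC was read as the lowest concentration inhibiting visible growth.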

Staphylococcus aureus [2] = test: Antimicrobial activity against community acquired Staphylococcus aureus MW2 after 24 hrs by microdilution method; details: MW2, 24 h; outline: as §1
Staphylococcus aureus [3] = test: Antimicrobial activity against epidemic community acquired methicillin-resistant Staphylococcus aureus USA300 after 24 hrs by microdilution method; details: USA300, 24 h
Outline: (§2)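 CLSI broth microdilution (M7-A6) with 2-fold serial compound dilutions in Mueller–Hinton broth. Inoculum 10⁵ cfu/mL. Strains came from NARSA, stored at −70 °C and revived on Mueller–Hinton agar days before testing. After 24 h at 37 °C, MIC read as the lowest concentration preventing visible growth. Vancomycin served as control.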

Pseudomonas fluorescens = test: Antifungal activity against Pseudomonas fluorescens after 3 to 5 days by photometric method; details: read-out: ED50 (the source's name)
Outline: (§3)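 Test compound in methanol with alkylaryl polyglycol ether emulsifier was dried in wells, then liquid potato dextrose medium with spores or mycelium of the test organism was added. Incubated 3−5 days shaking at 20 °C, 85% relative humidity. Growth was taken as the change in extinction at 620 nm before and after incubation. ED₅₀ (50% growth inhibition, ppm = μg/mL) came from a dose−response curve against untreated control.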

Botrytis cinerea = test: Antifungal activity against Botrytis cinerea after 3 to 5 days by photometric method; details: read-out: ED50 (the source's name); outline: as §3
Pyricularia oryzae = test: Antifungal activity against Pyricularia oryzae after 3 to 5 days by photometric method; details: read-out: ED50 (the source's name)
Outline: (§4)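 Test compound in methanol with alkylaryl polyglycol ether emulsifier dried into wells. Liquid potato dextrose medium holding spores or mycelium of the fungus added. OD620 read before and after 3–5 days shaking at 20 °C, 85% relative humidity. ΔOD against untreated control fitted to a dose–response curve; ED50 (50% growth inhibition) given in ppm (μg/mL).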

Fusarium graminearum = test: Antifungal activity against Gibberella zeae after 3 to 5 days by photometric method; details: read-out: ED50 (the source's name); outline: as §4
[4] = Antifungal activity against Ustilago avenae after 3 to 5 days by photometric method; outline: as §3
[5] = Antifungal activity against Trametes versicolor after 3 to 5 days by photometric method; outline: as §3
Aspergillus niger = test: Antifungal activity against Aspergillus niger after 3 to 5 days by photometric method; details: read-out: ED50 (the source's name); outline: as §3
Fusarium culmorum = test: Antifungal activity against Fusarium culmorum after 3 to 5 days by photometric method; details: read-out: ED50 (the source's name); outline: as §3
Pythium aphanidermatum = test: Antifungal activity against Pythium aphanidermatum after 3 to 5 days by photometric method; details: read-out: ED50 (the source's name); outline: as §3
Zymoseptoria tritici = test: Antifungal activity against Septoria tritici after 3 to 5 days by photometric method; details: read-out: ED50 (the source's name); outline: as §3
[6] = Antifungal activity against Phytophthora cryptogea after 3 to 5 days by photometric method; outline: as §3
Alternaria mali = test: Antifungal activity against Alternaria mali after 3 to 5 days by photometric method; details: read-out: ED50 (the source's name); outline: as §3
[7] = Antifungal activity against Pyrenophora teres after 3 to 5 days by photometric method; outline: as §3
[8] = Antifungal activity against Leptosphaeria nodorum after 3 to 5 days by photometric method; outline: as §3
Phytophthora infestans = test: Antifungal activity against Phytophthora infestans after 3 to 5 days by photometric method; details: read-out: ED50 (the source's name); outline: as §4
Staphylococcus aureus [9] = test: Antimicrobial activity against hospital acquired vancomycin-intermediate Staphylococcus aureus Mu50 after 24 hrs by microdilution method; details: Mu50, 24 h; outline: as §2
Staphylococcus aureus [10] = test: Antimicrobial activity against methicillin-resistant Staphylococcus aureus LT-1334 after 24 hrs by microdilution method; details: LT-1334, 24 h
Outline: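 Broth microdilution per CLSI with 2-fold serial compound dilutions. Growth and testing in half-concentrated Mueller–Hinton broth, inoculum 10⁵ cfu/mL. MIC read after 24 h at 37 °C as the lowest concentration inhibiting visible growth.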

Bacillus subtilis = test: Antimicrobial activity against Bacillus subtilis 168 after 24 hrs by broth microdilution method; details: subsp. subtilis str. 168 
Outline: (§5)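 CLSI broth microdilution with 2-fold serial compound dilutions in half-concentrated Mueller−Hinton broth. Inoculum was 10⁵ cfu/mL. After 24 h at 37 °C, MIC was read as the lowest concentration inhibiting visible growth.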

Staphylococcus aureus [11] = test: Antimicrobial activity against Staphylococcus aureus SG511 after 24 hrs by broth microdilution method; details: SG511, 24 h; outline: as §5

| Compound | MIC (Staphylococcus aureus [1]) | MIC (Staphylococcus aureus [3]) | EC50 (Pseudomonas fluorescens) | EC50 (Botrytis cinerea) | EC50 (Pyricularia oryzae) | EC50 (Fusarium graminearum) | ED50 [4] | ED50 [5] | EC50 (Aspergillus niger) | EC50 (Fusarium culmorum) | EC50 (Pythium aphanidermatum) | EC50 (Zymoseptoria tritici) | ED50 [6] | EC50 (Alternaria mali) | ED50 [7] | ED50 [8] | EC50 (Phytophthora infestans) | MIC (Staphylococcus aureus [9]) | other results |
| --- | --- | --- | --- | --- | --- | --- | --- | --- | --- | --- | --- | --- | --- | --- | --- | --- | --- | --- | --- |
| COc1c(Cl)c(C)c(Cl)c(O)c1C1c2c(CC=C(C)C)c(O)cc(O)c2C(=O)N1Cc1ccccc1 (racemic) | > 50 µg/mL |  |  |  |  |  |  |  |  |  |  |  |  |  |  |  |  |  | MIC (Staphylococcus aureus [2]): > 50 µg/mL |
| CN[C@H](CC(C)C)C(=O)N[C@H]1C(=O)N[C@@H](CC(N)=O)C(=O)N[C@H]2C(=O)N[C@H]3C(=O)N[C@H](C(=O)N[C@H](C(=O)O)c4cc(O)cc(O)c4-c4cc3ccc4O)[C@H](O)c3ccc(c(Cl)c3)Oc3cc2cc(c3O[C@@H]2O[C@H](CO)[C@@H](O)[C@H](O)[C@H]2O[C@H]2C[C@](C)(N)[C@H](O)[C@H](C)O2)Oc2ccc(cc2Cl)[C@H]1O [VANCOMYCIN] |  | 0.25 µg/mL (≈ 0.173 µM) |  |  |  |  |  |  |  |  |  |  |  |  |  |  |  |  |  |
| COc1cc(OC)c(Br)c(C(=O)c2c(OC)c(Cl)c(C)c(Cl)c2OC)c1Br |  |  | > 50 µg/mL | > 50 µg/mL | 12.6 µg/mL (≈ 23.2 µM) | > 50 µg/mL | > 50 µg/mL | > 50 µg/mL | > 50 µg/mL | 2.2 µg/mL (≈ 4.05 µM) | > 50 µg/mL | > 50 µg/mL | > 50 µg/mL | > 50 µg/mL | 42 µg/mL (≈ 77.3 µM) | > 50 µg/mL |  |  |  |
| COc1c(Cl)c(C)c(Cl)c(O)c1C1NC(=O)c2c(O)cc(O)c(CC=C(C)C)c21 (racemic) [PESTALACHLORIDE A] | 10 µg/mL (≈ 22.8 µM) |  | > 50 µg/mL | > 50 µg/mL | > 50 µg/mL | > 50 µg/mL | > 50 µg/mL | > 50 µg/mL | > 50 µg/mL | 31.9 µg/mL (≈ 72.8 µM) | > 50 µg/mL | > 50 µg/mL | > 50 µg/mL | > 50 µg/mL | 33.1 µg/mL (≈ 75.5 µM) | > 50 µg/mL | > 50 µg/mL |  | MIC (Staphylococcus aureus [2]): 10 µg/mL (≈ 22.8 µM) |
| COc1c(Cl)c(C)c(Cl)c(O)c1C(=O)c1cc(O)cc2c1CCC(C)(C)O2 |  | 7 µg/mL (≈ 17 µM) |  |  |  |  |  |  |  |  |  |  |  |  |  |  |  | 7 µg/mL (≈ 17 µM) |  |
| COc1cc(OC)c(CC=C(C)C)c(C(=O)c2c(OC)c(Cl)c(C)c(Cl)c2OC)c1Br |  |  | > 50 µg/mL | > 50 µg/mL | > 50 µg/mL | > 50 µg/mL | > 50 µg/mL | > 50 µg/mL | > 50 µg/mL | > 50 µg/mL | > 50 µg/mL | > 50 µg/mL | > 50 µg/mL | > 50 µg/mL | > 50 µg/mL | > 50 µg/mL | > 50 µg/mL |  |  |
| COc1c(Cl)c(C)c(Cl)c(O)c1C(=O)c1c(C=O)c(O)cc(O)c1CC=C(C)C [PESTALONE] | 16 µg/mL (≈ 36.4 µM) | 10 µg/mL (≈ 22.8 µM) | > 50 µg/mL | > 50 µg/mL | 28.6 µg/mL (≈ 65.1 µM) | > 50 µg/mL | > 50 µg/mL | > 50 µg/mL | > 50 µg/mL | 0.12 µg/mL (≈ 0.273 µM) | > 50 µg/mL | 26.7 µg/mL (≈ 60.8 µM) | 33.9 µg/mL (≈ 77.2 µM) | 22.4 µg/mL (≈ 51 µM) | 2.2 µg/mL (≈ 5.01 µM) | 22.4 µg/mL (≈ 51 µM) | > 50 µg/mL | 10 µg/mL (≈ 22.8 µM) | MIC (Staphylococcus aureus [10]): 6.25 µg/mL (≈ 14.2 µM); MIC (Bacillus subtilis): 1.6 µg/mL (≈ 3.64 µM); MIC (Staphylococcus aureus [11]): 3.1 µg/mL (≈ 7.06 µM) |
| COc1cc(OC)c(CC=C(C)C)c(C(=O)c2c(O)c(Cl)c(C)c(Cl)c2OC)c1C=O |  | 10 µg/mL (≈ 21.4 µM) | > 50 µg/mL | > 50 µg/mL | 5 µg/mL (≈ 10.7 µM) | > 50 µg/mL | > 50 µg/mL | > 50 µg/mL | > 50 µg/mL | 1.2 µg/mL (≈ 2.57 µM) | 44.4 µg/mL (≈ 95 µM) | > 50 µg/mL | > 50 µg/mL | > 50 µg/mL | 5.4 µg/mL (≈ 11.6 µM) | 22.5 µg/mL (≈ 48.1 µM) |  | 15 µg/mL (≈ 32.1 µM) |  |
| COc1c(Cl)c(C)c(Cl)c(O)c1C1c2c(CC=C(C)C)c(O)cc(O)c2C(=O)N1C (racemic) | > 50 µg/mL |  |  |  |  |  |  |  |  |  |  |  |  |  |  |  |  |  | MIC (Staphylococcus aureus [2]): > 50 µg/mL |
| COc1c(Cl)c(C)c(Cl)c(O)c1C1OC(=O)c2c(O)cc(O)c(CC=C(C)C)c21 (racemic) [RAC-PESTALALACTONE] |  | 25 µg/mL (≈ 56.9 µM) | > 50 µg/mL | > 50 µg/mL | > 50 µg/mL | > 50 µg/mL | > 50 µg/mL | 13.1 µg/mL (≈ 29.8 µM) | > 50 µg/mL | > 50 µg/mL | > 50 µg/mL | > 50 µg/mL | 18.9 µg/mL (≈ 43 µM) | > 50 µg/mL | 4.3 µg/mL (≈ 9.79 µM) | > 50 µg/mL |  |  |  |
| COc1c(Cl)c(C)c(Cl)c(O)c1C(=O)c1cc(O)cc(O)c1CC=C(C)C [DEFORMYL-PESTALONE] |  | 5 µg/mL (≈ 12.2 µM) |  |  |  |  |  |  |  |  |  |  |  |  |  |  |  | 5 µg/mL (≈ 12.2 µM) |  |
| COc1c(Cl)c(C)c(Cl)c(O)c1C(=O)c1c(Br)c(O)cc(O)c1Br |  | 30 µg/mL (≈ 59.9 µM) | > 50 µg/mL | > 50 µg/mL | > 50 µg/mL | > 50 µg/mL | > 50 µg/mL | > 50 µg/mL | > 50 µg/mL | 0.014 µg/mL (≈ 0.0279 µM) |  | > 50 µg/mL | > 50 µg/mL | > 50 µg/mL | > 50 µg/mL | > 50 µg/mL | > 50 µg/mL | 30 µg/mL (≈ 59.9 µM) |  |
